Data on two compounds can be found in paper PMC5376495 (ACS combinatorial science, 2017).

For test [1], the system named is PRC2 complexes containing EED mutations (F97A, W364A, Y365A). Briefly: PRC2 methyltransferase assay with EED aromatic cage mutants. The test is classed as biochemical. Put shortly: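 EZH2:EED:SUZ12 complexes carrying EED cage mutations made by site-directed mutagenesis, co-expressed in baculovirus-infected Sf9 cells, and FLAG-affinity purified like wild type. Reaction ran 1 h at 23 °C in 20 mM Tris-HCl pH 8, 5 mM DTT, 0.01% Triton X-100 with 1 µM 3H-SAM, 1 µM biotinylated H3(21–44), and 20 nM complex. Stopped by adding 7.5 M guanidine-HCl. Scintillation proximity read-out on streptavidin Flash-plates after 2 h. Normalised to no-compound (100%) and no-enzyme (0%) CPM.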

The target of another test is EED (Homo sapiens, UniProt O75530). Conditions: cited from earlier work.

Where a SMILES comes first, the peptide text is derived from it. [ ]: non-standard residue; d: D form. The star is where a group is joined. Benzoyl(4-tBu) = CC(C)(C)c1ccc(C(=O)*)cc1; Lys(Et2) = CCN(CC)CCCC[C@H](N)C(=O)O

Sequence of EED (O75530 whole entry): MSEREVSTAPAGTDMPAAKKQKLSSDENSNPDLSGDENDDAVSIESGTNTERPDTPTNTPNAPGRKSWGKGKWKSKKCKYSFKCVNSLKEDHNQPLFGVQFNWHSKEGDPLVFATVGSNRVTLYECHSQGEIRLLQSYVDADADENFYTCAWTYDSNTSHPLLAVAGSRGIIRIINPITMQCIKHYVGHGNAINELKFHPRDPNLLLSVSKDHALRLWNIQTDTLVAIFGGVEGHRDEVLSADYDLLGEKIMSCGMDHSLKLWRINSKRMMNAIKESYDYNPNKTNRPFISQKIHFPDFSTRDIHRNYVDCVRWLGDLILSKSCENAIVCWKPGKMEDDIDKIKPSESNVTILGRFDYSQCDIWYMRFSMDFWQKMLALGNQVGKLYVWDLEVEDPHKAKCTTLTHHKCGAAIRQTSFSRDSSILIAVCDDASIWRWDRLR

Turning to `CCCc1cc(C)[nH]c(=O)c1CNC(=O)c1cc(-c2ccc(N3CCN(C(C)C)CC3)nc2)cc2c1cnn2C(C)C` [UNC1999], in test [1], the “inhibition of basal catalytic activity of PRC2 with EED mutants” value was “completely abrogates the activity”.

Take `CCN(CC)CCCC[C@H](NC(=O)[C@H](CC(C)C)NC(=O)[C@H](C)NC(=O)[C@H](Cc1ccccc1)NC(=O)c1ccc(C(C)(C)C)cc1)C(=O)N[C@@H](CO)C(=O)OC` [UNC3866] ({Benzoyl(4-tBu)}-FAL[Lys(Et2)]S-OMe): at EED, the “affinity for EED in solution-based assays” value was “lack of affinity”.
